Experiment [1] addresses T1, Tyrosine-protein kinase JAK3 (Homo sapiens, UniProt P52333).
T1 sequence (P52333 whole entry): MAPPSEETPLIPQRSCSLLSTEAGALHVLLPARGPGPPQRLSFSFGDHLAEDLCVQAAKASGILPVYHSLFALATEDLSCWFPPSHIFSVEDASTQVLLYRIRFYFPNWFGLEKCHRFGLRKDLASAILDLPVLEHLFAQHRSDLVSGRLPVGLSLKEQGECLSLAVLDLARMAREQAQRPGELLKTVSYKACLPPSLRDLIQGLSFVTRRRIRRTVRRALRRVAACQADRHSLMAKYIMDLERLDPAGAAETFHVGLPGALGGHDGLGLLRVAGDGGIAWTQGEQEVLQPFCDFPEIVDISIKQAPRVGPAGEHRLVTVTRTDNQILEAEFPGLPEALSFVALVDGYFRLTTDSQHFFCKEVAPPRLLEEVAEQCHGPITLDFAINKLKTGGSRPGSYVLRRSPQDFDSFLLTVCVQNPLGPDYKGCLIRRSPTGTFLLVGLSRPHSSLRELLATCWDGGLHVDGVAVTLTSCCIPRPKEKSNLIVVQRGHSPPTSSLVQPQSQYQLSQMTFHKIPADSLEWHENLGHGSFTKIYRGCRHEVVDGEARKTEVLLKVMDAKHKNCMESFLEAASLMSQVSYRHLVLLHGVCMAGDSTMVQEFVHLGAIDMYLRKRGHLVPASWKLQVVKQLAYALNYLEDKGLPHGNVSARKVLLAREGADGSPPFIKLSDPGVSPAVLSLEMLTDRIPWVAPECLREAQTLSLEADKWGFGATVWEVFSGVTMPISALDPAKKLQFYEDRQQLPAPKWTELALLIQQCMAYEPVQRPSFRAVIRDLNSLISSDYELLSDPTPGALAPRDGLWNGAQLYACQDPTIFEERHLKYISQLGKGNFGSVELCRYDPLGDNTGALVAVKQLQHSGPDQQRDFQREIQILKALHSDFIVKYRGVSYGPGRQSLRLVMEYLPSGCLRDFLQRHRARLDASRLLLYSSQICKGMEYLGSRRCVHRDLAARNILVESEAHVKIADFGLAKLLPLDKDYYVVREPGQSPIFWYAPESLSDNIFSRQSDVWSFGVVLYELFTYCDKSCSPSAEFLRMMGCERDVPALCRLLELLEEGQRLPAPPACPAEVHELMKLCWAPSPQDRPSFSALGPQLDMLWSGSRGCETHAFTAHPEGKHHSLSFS
As to the kind of experiment: Inhibition of recombinant human N-terminal GST-tagged JAK3 (781 to end residues) expressed in baculovirus infected Sf9 cells using poly (Glu,Tyr) 4:1 as substrate incubated for 60 mins in presence of ATP by ADP-Glo kinase assay. In a few lines: (§1)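 ADP-Glo luminescent assay run at compound concentrations of 0.1, 1, 10, 100 and 1000 nM. The kinase reaction ran in 1× kinase buffer for 60 min at room temperature. ADP-Glo reagent was then added to stop the reaction and deplete ATP (40 min, RT), followed by detection reagent (30 min, RT) and a luminescence read. IC50s came from curve fitting; means of three experiments.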
A general note: ADP-Glo turns the ADP formed in a reaction into a luminescent signal.

Experiment [2] has as its target T2, Tyrosine-protein kinase BTK (Homo sapiens, UniProt Q06187). As to the kind of experiment: Inhibition of BTK (unknown origin) by ADP-Glo kinase assay. In a few lines:
as §1

Experiment [3] can be described thus: Cytotoxicity against human NHBE cells assessed as reduction in cell viability by CCK8 assay. In kind it is cell-based. In a few lines: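 Human bronchial epithelial (HBE) cells were tested for growth inhibition by CCK-8 assay. IC50 values are means of three separate experiments.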
(Tetrazolium dyes change colour on reduction, which living cells bring about.)

The target in experiment [4] is T1, Tyrosine-protein kinase JAK3. As to the kind of experiment: Inhibition of JAK3 (unknown origin).
Experiment [5] concerns the target T2, Tyrosine-protein kinase BTK. The experiment in a line: Inhibition of BTK (unknown origin).
The target in experiment [6] is Epidermal growth factor receptor (Homo sapiens, UniProt P00533). The experiment in a line: Inhibition of EGFR (unknown origin).
In experiment [7] the test system is Mus musculus. The experiment in a line: Antifibrotic activity against bleomycin-induced pulmonary fibrosis C57BL/6J mouse model assessed as reduction in alveolar septal swelling at 120 mg/kg, po administered via gavage qd for 14 days at 3 days post bleomycin challenge by hematoxylin and eosin staining based light microscopic analysis. Format: functional, organism-based. In a few lines: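 Intratracheal bleomycin (33 μg) was given to female C57BL/6J mice. Oral gavage started 3 days later and continued once daily for 14 days, with 1.4% DMSO saline as vehicle; n=8. Lungs were formalin-fixed for 24 h and paraffin-embedded. 5 μm sections were H&E-stained and examined by light microscopy at 200×.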

Experiment [8] deals with Mus musculus. The experiment in a line: Antifibrotic activity against bleomycin-induced pulmonary fibrosis C57BL/6J mouse model assessed as reduction in lung coefficient at 120 mg/kg, po administered via gavage qd for 14 days at 3 days post bleomycin challenge. Format: functional, organism-based. In a few lines:
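Bleomycin was given intratracheally (33 μg) to female C57BL/6J mice, 5‒6 weeks old. Daily oral gavage followed for 14 days from day 3, with 1.4% DMSO saline vehicle; n=8 per group. Fresh lungs were weighed and lung index was calculated as lung weight/body weight × 100.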

For experiment [9], the system named is Mus musculus. As to the kind of experiment: Antifibrotic activity against bleomycin-induced pulmonary fibrosis C57BL/6J mouse model assessed as reduction in oxidative stress by measuring reduction in MDA level in plasma at 120 mg/kg, po administered via gavage qd for 14 days at 3 days post bleomycin challenge. In kind it is functional, organism-based. In a few lines: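 After 33 μg intratracheal bleomycin, female C57BL/6J mice were gavaged once daily for 14 days from day 3 (vehicle saline, 1.4% DMSO; n=8). MDA was measured in heparinized plasma with a kit by absorbance at 532 nm; mean ± SEM.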

The subject of experiment [10] is Mus musculus. As to the kind of experiment: Antifibrotic activity against bleomycin-induced pulmonary fibrosis C57BL/6J mouse model assessed as reduction in IL6 expression in plasma at 120 mg/kg, po administered via gavage qd for 14 days at 3 days post bleomycin challenge by FACSCalibur flow cytometry. Format: functional, organism-based. In a few lines:
(§2)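 Female C57BL/6J mice (5‒6 weeks, 20‒25 g) were given 33 μg bleomycin intratracheally in saline under isoflurane. From day 3 they received oral gavage once daily for 14 days, with saline containing 1.4% DMSO as vehicle; n=8 per group. Vena cava blood was heparinized and spun at 3000 rpm for 10 min, and plasma was stored at −20 °C. IL-6, IL-17A and TNF-α were measured by flow cytometry; mean ± SEM.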
A general note: In flow cytometry, cells or beads pass a laser one at a time.

Experiment [11] concerns Mus musculus. The experiment in a line: Antifibrotic activity against bleomycin-induced pulmonary fibrosis C57BL/6J mouse model assessed as reduction in IL17A expression in plasma at 120 mg/kg, po administered via gavage qd for 14 days at 3 days post bleomycin challenge by FACSCalibur flow cytometry. Format: functional, organism-based. In a few lines:
as §2

The test system of experiment [12] is Mus musculus. As to the kind of experiment: Antifibrotic activity against bleomycin-induced pulmonary fibrosis C57BL/6J mouse model assessed as reduction in TNF-alpha expression in plasma at 120 mg/kg, po administered via gavage qd for 14 days at 3 days post bleomycin challenge by FACSCalibur flow cytometry. Format: functional, organism-based. In a few lines: as §2

The source made the active and inactive calls. The rule behind the calls is not given here.

Broadly, the IC50 is the concentration that gives 50% inhibition.

T2 sequence (Q06187 whole entry): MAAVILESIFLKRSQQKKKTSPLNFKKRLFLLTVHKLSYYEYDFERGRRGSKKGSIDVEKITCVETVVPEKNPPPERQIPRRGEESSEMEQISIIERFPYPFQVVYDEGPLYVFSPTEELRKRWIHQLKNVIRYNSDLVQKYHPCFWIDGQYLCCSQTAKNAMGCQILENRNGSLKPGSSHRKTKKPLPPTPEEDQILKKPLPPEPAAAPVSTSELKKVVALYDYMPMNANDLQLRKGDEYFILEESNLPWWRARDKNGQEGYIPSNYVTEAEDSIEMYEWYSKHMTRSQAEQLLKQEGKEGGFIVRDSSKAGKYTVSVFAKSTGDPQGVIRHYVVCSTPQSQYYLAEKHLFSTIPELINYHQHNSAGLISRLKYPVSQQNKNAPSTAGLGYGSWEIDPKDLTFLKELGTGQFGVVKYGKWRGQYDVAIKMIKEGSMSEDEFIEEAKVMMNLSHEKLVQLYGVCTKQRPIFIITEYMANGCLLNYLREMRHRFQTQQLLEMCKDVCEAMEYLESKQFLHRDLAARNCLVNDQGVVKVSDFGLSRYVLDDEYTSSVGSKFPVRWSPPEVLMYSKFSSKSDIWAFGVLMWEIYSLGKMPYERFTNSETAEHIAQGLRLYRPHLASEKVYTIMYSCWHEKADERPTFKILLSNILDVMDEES
Epidermal growth factor receptor, sequence (P00533 whole entry): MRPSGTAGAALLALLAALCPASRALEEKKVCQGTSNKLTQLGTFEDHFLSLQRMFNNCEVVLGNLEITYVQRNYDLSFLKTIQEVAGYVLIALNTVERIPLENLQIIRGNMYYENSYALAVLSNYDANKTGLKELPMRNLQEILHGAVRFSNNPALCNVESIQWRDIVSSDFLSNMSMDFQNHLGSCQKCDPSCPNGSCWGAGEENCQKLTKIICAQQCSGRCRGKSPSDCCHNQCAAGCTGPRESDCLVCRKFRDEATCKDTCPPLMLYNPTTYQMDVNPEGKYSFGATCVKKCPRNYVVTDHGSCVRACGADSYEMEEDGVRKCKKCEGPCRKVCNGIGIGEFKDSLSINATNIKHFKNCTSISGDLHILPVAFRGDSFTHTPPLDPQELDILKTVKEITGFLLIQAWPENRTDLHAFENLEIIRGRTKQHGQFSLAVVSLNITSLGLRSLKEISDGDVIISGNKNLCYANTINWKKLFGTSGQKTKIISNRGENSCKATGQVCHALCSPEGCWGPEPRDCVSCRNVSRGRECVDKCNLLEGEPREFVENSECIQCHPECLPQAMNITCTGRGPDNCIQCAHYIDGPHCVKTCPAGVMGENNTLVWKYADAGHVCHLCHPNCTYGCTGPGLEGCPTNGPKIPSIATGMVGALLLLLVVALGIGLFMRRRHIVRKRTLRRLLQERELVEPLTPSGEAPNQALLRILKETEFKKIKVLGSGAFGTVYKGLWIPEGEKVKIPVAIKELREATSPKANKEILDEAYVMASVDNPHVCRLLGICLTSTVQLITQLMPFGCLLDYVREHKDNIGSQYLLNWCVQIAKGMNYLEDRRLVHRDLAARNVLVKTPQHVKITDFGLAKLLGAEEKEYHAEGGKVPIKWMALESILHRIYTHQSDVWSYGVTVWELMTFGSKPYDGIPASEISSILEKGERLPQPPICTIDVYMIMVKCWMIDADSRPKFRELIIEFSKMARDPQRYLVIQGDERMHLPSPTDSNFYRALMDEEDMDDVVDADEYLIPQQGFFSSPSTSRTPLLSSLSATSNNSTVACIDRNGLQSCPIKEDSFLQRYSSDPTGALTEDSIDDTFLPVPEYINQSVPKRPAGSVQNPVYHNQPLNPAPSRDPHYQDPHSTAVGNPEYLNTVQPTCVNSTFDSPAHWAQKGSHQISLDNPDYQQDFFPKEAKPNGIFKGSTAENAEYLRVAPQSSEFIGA

For `C=CC(=O)Nc1cccc(Oc2nc(Nc3ccc(OCCCN4CCOCC4)cc3)nc3ccsc23)c1`, the IC50 is 89.2 nM in [1], over 100 nM in experiment [2] and over 40000 nM in [3].

On to `C=CC(=O)Nc1cccc(Oc2nc(Nc3ccc(SCCCN4CCOCC4)cc3)nc3ccsc23)c1`, for which the IC50 in experiment [1] is 46 nM; in experiment [2] it was over 100 nM; in experiment [3] it was over 40000 nM.

Turning to `C=CC(=O)Nc1cccc(Nc2nc(Nc3ccc(CN4CCOCC4)cc3)nc3ccsc23)c1`, the results for the IC50 in experiment [1], in [2] and in experiment [3] were 59.4 nM, over 100 nM and 8270 nM, respectively.

As for `C=CC(=O)Nc1cccc(Nc2nc(Nc3ccc(NC(=O)CN4CCOCC4)cc3)ncc2Cl)c1`, the IC50 in experiment [4], in [5] and in experiment [6] was under 10 nM each time.

As for `Cc1ccc(=O)n(-c2ccccc2)c1`, the result in [7], in experiment [8], in [9], in [10], in experiment [11] and in experiment [12] was Active.

Take `C=CC(=O)Nc1cccc(Oc2nc(Nc3ccc(OCCN4CCOCC4)cc3)nc3ccsc23)c1`: the values for the half-maximal inhibitory concentration (IC50) in [1], in [2] and in [3] were 90.8 nM, over 100 nM and 23300 nM, respectively.

The values above are taken from ChEMBL document CHEMBL4613238, “Synthesis and biological activity of thieno[3,2-d]pyrimidines as potent JAK3 inhibitors for the treatment of idiopathic pulmonary fibrosis” (Bioorg Med Chem, 2020).
